In ChEMBL document CHEMBL3232892, “Inhibition of cellular proliferation and induction of apoptosis in human lung adenocarcinoma A549 cells by T-type calcium channel antagonist” (Bioorg Med Chem Lett, 2014):
The source made the active and inactive calls. The rule behind the calls is not given here.

Legend:
[1] = (§1) Cytotoxicity against human MIAPaCa2 cells after 48 hrs by MTT assay; format: functional, cell-based; details: MIA PaCa-2, 48 h
How it was run: (§2)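 Cells seeded and grown 24 h, then exposed 48 h to a range of concentrations in DMSO (final 0.1%), with vehicle controls at equal DMSO. Medium replaced with 0.5 mg/mL MTT in RPMI with 10% FBS for 2 h at 37 °C, reduced dye dissolved in DMSO, absorbance read at 540 nm. Triplicates; IC50 from dose–response.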

A549 [2] = test: Selectivity ratio of IC50 for human A549 cells to IC50 for human MIAPaCa2 cells; format: functional
A549 [3] = test: Cytotoxicity against human A549 cells after 48 hrs by MTT assay; format: functional, cell-based; details: for IC50: A549, 48 h; how it was run: as §2
[4] = molecular target: T1, Voltage-dependent T-type calcium channel subunit alpha-1G (Homo sapiens, UniProt O43497); test: Inhibition of T-type CaV3.1 channel (unknown origin) expressed in HEK293 cells assessed as inhibition of calcium current at 1 uM by whole cell patch-clamp method; format: cell-based
[5] = molecular target: T1, Voltage-dependent T-type calcium channel subunit alpha-1G; test: Inhibition of T-type CaV3.1 channel (unknown origin) expressed in HEK293 cells assessed as inhibition of calcium current by whole cell patch-clamp method; format: cell-based
A549 [6] = test: Cell cycle arrest in human A549 cells assessed as accumulation at G0/G1 phase at 10 uM after 24 hrs by flow cytometry (reference value: 53.1 %); format: functional
A549 [7] = test: Cell cycle arrest in human A549 cells assessed as accumulation at sub-G1 phase at 10 uM after 48 hrs by flow cytometry (reference value: 4.9 %); format: functional
A549 [8] = test: Cell cycle arrest in human A549 cells assessed as accumulation at G0/G1 phase at 10 uM after 48 hrs by flow cytometry (reference value: 57.8 %); format: functional
A549 [9] = test: Cell cycle arrest in human A549 cells assessed as accumulation at S phase at 10 uM after 24 hrs by flow cytometry (reference value: 17.6 %); format: functional
A549 [10] = test: Cell cycle arrest in human A549 cells assessed as accumulation at sub-G1 phase at 10 uM after 24 hrs by flow cytometry (reference value: 7.8 %); format: functional
A549 [11] = test: Cell cycle arrest in human A549 cells assessed as accumulation at G2/M phase at 10 uM after 24 hrs by flow cytometry (reference value: 21.6 %); format: functional
A549 [12] = test: Cell cycle arrest in human A549 cells assessed as accumulation at G2/M phase at 10 uM after 48 hrs by flow cytometry (reference value: 25.4 %); format: functional
A549 [13] = test: Cell cycle arrest in human A549 cells assessed as accumulation at S phase at 10 uM after 48 hrs by flow cytometry (reference value: 12.0 %); format: functional
A549 [14] = test: Induction of apoptosis in human A549 cells assessed as necrotic cells at 1 uM after 24 hrs by annexin V/PI staining-based FACS analysis (reference value: 2.8 %)
A549 [15] = test: Cell cycle arrest in human A549 cells assessed as accumulation at G0/G1 phase at 5 uM after 48 hrs by flow cytometry (reference value: 57.8 %); format: functional
A549 [16] = test: Induction of apoptosis in human A549 cells assessed as late apoptotic cells at 1 uM after 24 hrs by annexin V/PI staining-based FACS analysis (reference value: 3.5 %)
A549 [17] = test: Induction of apoptosis in human A549 cells assessed as viable cells at 3 uM after 24 hrs by annexin V/PI staining-based FACS analysis (reference value: 91.1 %); details: A549, 24 h
A549 [18] = test: Cell cycle arrest in human A549 cells assessed as accumulation at sub-G1 phase at 5 uM after 24 hrs by flow cytometry (reference value: 7.8 %); format: functional
MIA PaCa-2 [19] = test: as §1; format: functional, cell-based; how it was run: as §2
A549 [20] = test: Ratio of KYS05090 IC50 to compound IC50 for human A549 cells after 48 hrs by MTT assay; format: functional
A549 [21] = test: Induction of apoptosis in human A549 cells assessed as increase in PARP protein cleavage at 5 uM after 24 hrs by Western blot analysis; format: functional, cell-based
How it was run: (§3)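 Cells treated 24 h without compound or at 1, 3 or 5 µM. Pro-caspase-3, pro-caspase-9 and PARP cleavage assessed by Western blot.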

A549 [22] = test: Induction of apoptosis in human A549 cells assessed as necrotic cells at 3 uM after 24 hrs by annexin V/PI staining-based FACS analysis (reference value: 2.8 %)
A549 [23] = test: Cell cycle arrest in human A549 cells assessed as accumulation at G0/G1 phase at 5 uM after 24 hrs by flow cytometry (reference value: 53.1 %); format: functional
A549 [24] = test: Cell cycle arrest in human A549 cells assessed as accumulation at G2/M phase at 5 uM after 24 hrs by flow cytometry (reference value: 21.6 %); format: functional
A549 [25] = test: Induction of apoptosis in human A549 cells assessed as reduction in pro-caspase-3 expression at 5 uM after 24 hrs by Western blot analysis; format: functional, cell-based; how it was run: as §3
A549 [26] = test: Induction of apoptosis in human A549 cells assessed as late apoptotic cells at 3 uM after 24 hrs by annexin V/PI staining-based FACS analysis (reference value: 3.5 %)
A549 [27] = test: Cell cycle arrest in human A549 cells assessed as accumulation at G2/M phase at 5 uM after 48 hrs by flow cytometry (reference value: 25.4 %); format: functional
A549 [28] = test: Cell cycle arrest in human A549 cells assessed as accumulation at S phase at 5 uM after 48 hrs by flow cytometry (reference value: 12.0 %); format: functional
A549 [29] = test: Induction of apoptosis in human A549 cells assessed as early apoptotic cells at 3 uM after 24 hrs by annexin V/PI staining-based FACS analysis (reference value: 2.6 %)
A549 [30] = test: Induction of apoptosis in human A549 cells assessed as early apoptotic cells at 5 uM after 24 hrs by annexin V/PI staining-based FACS analysis (reference value: 2.6 %)
A549 [31] = test: Induction of apoptosis in human A549 cells assessed as viable cells at 1 uM after 24 hrs by annexin V/PI staining-based FACS analysis (reference value: 91.1 %); details: A549, 24 h
A549 [32] = test: Cell cycle arrest in human A549 cells assessed as accumulation at sub-G1 phase at 5 uM after 48 hrs by flow cytometry (reference value: 4.9 %); format: functional
A549 [33] = test: Cell cycle arrest in human A549 cells assessed as accumulation at S phase at 5 uM after 24 hrs by flow cytometry (reference value: 17.6 %); format: functional
A549 [34] = test: Induction of apoptosis in human A549 cells assessed as necrotic cells at 5 uM after 24 hrs by annexin V/PI staining-based FACS analysis (reference value: 2.8 %)
A549 [35] = test: Induction of apoptosis in human A549 cells assessed as late apoptotic cells at 5 uM after 24 hrs by annexin V/PI staining-based FACS analysis (reference value: 3.5 %)
MIA PaCa-2 [36] = test: Ratio of KYS05090 IC50 to compound IC50 for human MIAPaCa2 cells after 48 hrs by MTT assay; format: functional
A549 [37] = test: Induction of apoptosis in human A549 cells assessed as viable cells at 5 uM after 24 hrs by annexin V/PI staining-based FACS analysis (reference value: 91.1 %); details: A549, 24 h
A549 [38] = test: Induction of apoptosis in human A549 cells assessed as early apoptotic cells at 1 uM after 24 hrs by annexin V/PI staining-based FACS analysis (reference value: 2.6 %)
A549 [39] = test: Induction of apoptosis in human A549 cells assessed as reduction in pro-caspase-9 expression at 5 uM after 24 hrs by Western blot analysis; format: functional, cell-based; how it was run: as §3

T1 sequence (O43497 whole entry): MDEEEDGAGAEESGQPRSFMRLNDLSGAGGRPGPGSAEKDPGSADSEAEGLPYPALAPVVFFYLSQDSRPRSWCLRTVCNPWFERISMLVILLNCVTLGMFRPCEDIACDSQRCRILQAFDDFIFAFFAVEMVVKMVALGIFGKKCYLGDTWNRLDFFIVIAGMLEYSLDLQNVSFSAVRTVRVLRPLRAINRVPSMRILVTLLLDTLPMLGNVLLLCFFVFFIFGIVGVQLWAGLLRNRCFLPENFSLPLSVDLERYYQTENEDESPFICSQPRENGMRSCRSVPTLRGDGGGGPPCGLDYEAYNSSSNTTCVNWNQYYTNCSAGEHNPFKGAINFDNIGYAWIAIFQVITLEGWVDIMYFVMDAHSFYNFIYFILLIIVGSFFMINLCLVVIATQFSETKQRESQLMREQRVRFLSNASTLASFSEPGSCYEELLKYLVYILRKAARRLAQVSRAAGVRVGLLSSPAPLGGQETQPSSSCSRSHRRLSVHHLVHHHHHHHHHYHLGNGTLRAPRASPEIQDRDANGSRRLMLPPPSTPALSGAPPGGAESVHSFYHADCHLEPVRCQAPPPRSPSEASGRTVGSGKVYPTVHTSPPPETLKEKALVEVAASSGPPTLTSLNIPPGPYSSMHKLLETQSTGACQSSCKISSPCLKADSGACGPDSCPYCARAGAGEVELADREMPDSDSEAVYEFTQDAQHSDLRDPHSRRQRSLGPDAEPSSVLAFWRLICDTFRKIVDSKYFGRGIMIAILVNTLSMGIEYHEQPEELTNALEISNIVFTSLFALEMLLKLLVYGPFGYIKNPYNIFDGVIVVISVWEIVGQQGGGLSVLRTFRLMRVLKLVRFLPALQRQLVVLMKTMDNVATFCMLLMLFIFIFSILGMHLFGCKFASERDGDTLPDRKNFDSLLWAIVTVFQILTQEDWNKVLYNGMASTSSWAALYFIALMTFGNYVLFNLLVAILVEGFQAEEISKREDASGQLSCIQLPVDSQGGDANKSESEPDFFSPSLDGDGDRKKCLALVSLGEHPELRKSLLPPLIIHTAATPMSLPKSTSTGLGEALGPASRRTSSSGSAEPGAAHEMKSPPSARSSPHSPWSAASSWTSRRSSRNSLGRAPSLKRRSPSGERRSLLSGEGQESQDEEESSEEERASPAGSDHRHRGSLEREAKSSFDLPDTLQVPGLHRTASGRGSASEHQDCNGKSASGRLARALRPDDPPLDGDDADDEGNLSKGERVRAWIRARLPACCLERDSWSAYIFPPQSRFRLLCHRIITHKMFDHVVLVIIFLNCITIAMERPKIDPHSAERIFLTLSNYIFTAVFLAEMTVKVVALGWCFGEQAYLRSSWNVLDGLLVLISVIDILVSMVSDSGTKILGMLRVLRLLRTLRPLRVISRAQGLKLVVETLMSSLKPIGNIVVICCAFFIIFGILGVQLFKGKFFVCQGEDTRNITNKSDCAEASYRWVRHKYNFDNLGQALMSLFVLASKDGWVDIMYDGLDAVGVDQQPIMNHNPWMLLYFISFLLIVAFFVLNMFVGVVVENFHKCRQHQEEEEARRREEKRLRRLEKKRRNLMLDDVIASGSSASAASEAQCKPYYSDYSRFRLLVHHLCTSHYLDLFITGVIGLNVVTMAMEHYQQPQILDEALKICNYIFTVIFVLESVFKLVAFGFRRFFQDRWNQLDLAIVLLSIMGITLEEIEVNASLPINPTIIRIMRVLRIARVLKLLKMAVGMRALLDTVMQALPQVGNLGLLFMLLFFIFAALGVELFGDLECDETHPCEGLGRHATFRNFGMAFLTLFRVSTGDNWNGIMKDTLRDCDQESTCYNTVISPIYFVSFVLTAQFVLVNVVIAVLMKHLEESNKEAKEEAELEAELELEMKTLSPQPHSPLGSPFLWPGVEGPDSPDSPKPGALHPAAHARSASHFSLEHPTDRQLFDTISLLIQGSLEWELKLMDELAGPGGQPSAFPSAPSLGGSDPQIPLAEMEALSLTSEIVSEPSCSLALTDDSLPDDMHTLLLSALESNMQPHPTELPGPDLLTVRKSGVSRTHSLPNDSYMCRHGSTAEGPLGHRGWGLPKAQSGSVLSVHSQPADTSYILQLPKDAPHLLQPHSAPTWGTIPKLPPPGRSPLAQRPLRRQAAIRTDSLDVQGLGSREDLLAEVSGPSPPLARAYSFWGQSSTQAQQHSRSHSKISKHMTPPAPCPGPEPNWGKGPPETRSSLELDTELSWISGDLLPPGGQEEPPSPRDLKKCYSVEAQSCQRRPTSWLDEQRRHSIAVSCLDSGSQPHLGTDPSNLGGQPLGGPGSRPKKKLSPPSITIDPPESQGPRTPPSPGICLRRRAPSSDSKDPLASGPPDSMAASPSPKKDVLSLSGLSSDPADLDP

CC(C)c1ccc(N2C(N3CCN(CCN(C)C)CC3)=Nc3ccccc3C2CC(=O)NCc2ccccc2)cc1.Cl (stereo unspecified)
IC50 [1]: 3.02 µM
Ratio IC50 (A549 [2]): 2
IC50 (A549 [3]): 7.57 µM
inhibition [4]: 39.2%

COc1ccc(CNC(=O)CC2c3ccccc3N=C(N(C)CCCCCCN(C)C)N2c2ccc3ccccc3c2)cc1.Cl (stereo unspecified)
IC50 [1]: 3.99 µM
Ratio IC50 (A549 [2]): 2
IC50 [5]: 0.73 µM
IC50 (A549 [3]): 6.65 µM
inhibition [4]: 55.2%

CN(C)C(=O)NCCCN(C)C1=Nc2ccccc2C(CC(=O)NCc2ccc(F)cc2)N1c1ccc(-c2ccccc2)cc1.Cl (stereo unspecified)
IC50 [1]: 7.43 µM
Ratio IC50 (A549 [2]): 2
IC50 [5]: 0.6 µM
IC50 (A549 [3]): 15 µM
inhibition [4]: 53.5%

CN(C)CCN1CCN(C2=Nc3ccccc3C(CC(=O)NCc3ccc(N(S(C)(=O)=O)S(C)(=O)=O)cc3)N2c2ccc(-c3ccccc3)cc2)CC1.Cl (stereo unspecified)
IC50 [1]: 16.1 µM
Ratio IC50 (A549 [2]): 2
IC50 [5]: 0.52 µM
IC50 (A549 [3]): 20.7 µM
inhibition [4]: 64.3%

COCC(=O)O[C@]1(CCN(C)CCCc2nc3ccccc3[nH]2)CCc2cc(F)ccc2[C@@H]1C(C)C [MIBEFRADIL]
Activity (A549 [6]): 66.1%
Activity (A549 [7]): 10%
IC50 [1]: 18.4 µM
Activity (A549 [8]): 66.8%
Activity (A549 [9]): 10.9%
Activity (A549 [10]): 9.6%
Activity (A549 [11]): 13.4%
Activity (A549 [12]): 11.2%
IC50 (A549 [3]): 24.8 µM
Activity (A549 [13]): 12%

CN(C)CCCCCCN(C)C1=Nc2ccccc2C(CC(=O)NCc2ccccc2)N1c1ccc2ccccc2c1.Cl (stereo unspecified)
IC50 [1]: 2.54 µM
Ratio IC50 (A549 [2]): 2
IC50 (A549 [3]): 5.44 µM
inhibition [4]: 26.4%

CN(C)CCN1CCN(C2=Nc3ccccc3C(CC(=O)NCc3ccccc3)N2c2ccc(C3CCCCC3)cc2)CC1.Cl (stereo unspecified)
Activity (A549 [14]): 2.5%
Activity (A549 [15]): 15.7%
Activity (A549 [16]): 3.2%
viability at 3 µM (A549 [17]): 67.4%
Activity (A549 [18]): 15.8%
IC50 [1]: 0.93 µM
inhibition (MIA PaCa-2 [19]): Dose-dependent effect
Ratio IC50 (A549 [20]): 2
Activity (A549 [21]): Active
Activity (A549 [22]): 0.3%
Activity (A549 [23]): 55.4%
Activity (A549 [24]): 16%
Activity (A549 [25]): Active
Ratio IC50 (A549 [2]): 2
Activity (A549 [26]): 1.9%
Activity (A549 [27]): 1.9%
IC50 [5]: 1.04 µM
Activity (A549 [28]): 4.6%
Activity (A549 [29]): 30.4%
Activity (A549 [30]): 32.1%
viability at 1 µM (A549 [31]): 91.8%
inhibition (A549 [3]): Dose-dependent effect
IC50 (A549 [3]): 2.25 µM
Activity (A549 [32]): 77.8%
Activity (A549 [33]): 12.8%
Activity (A549 [34]): 1.3%
Activity (A549 [35]): 13.3%
inhibition [4]: 53.2%
Ratio IC50 (MIA PaCa-2 [36]): 2
viability at 5 µM (A549 [37]): 53.4%
Activity (A549 [38]): 2.5%
Activity (A549 [39]): Active

CN(C)CCN1CCN(C2=Nc3ccccc3C(CC(=O)OCc3ccccc3)N2c2ccc(-c3ccccc3)cc2)CC1 (stereo unspecified)
IC50 [1]: 2.7 µM
Ratio IC50 (A549 [2]): 2
IC50 [5]: 1.81 µM
IC50 (A549 [3]): 4.29 µM
inhibition [4]: 46.4%

CN(C)CCCCCN(C)C1=Nc2ccccc2C(CC(=O)NCc2ccccc2)N1c1ccc(-c2ccccc2)cc1.Cl.Cl (stereo unspecified)
Activity (A549 [15]): 1.2%
Activity (A549 [18]): 55.3%
IC50 [1]: 1.94 µM
Activity (A549 [23]): 33.6%
Activity (A549 [24]): 2.2%
Ratio IC50 (A549 [2]): 2
Activity (A549 [27]): 0.1%
Activity (A549 [28]): 0.6%
IC50 (A549 [3]): 4.07 µM
Activity (A549 [32]): 98.1%
Activity (A549 [33]): 8.8%
inhibition [4]: 76.6%

CN(C)CCN1CCN(C2=Nc3ccccc3C(CC(=O)NCc3ccc([N+](=O)[O-])cc3)N2c2ccc(-c3ccccc3)cc2)CC1.Cl (stereo unspecified)
IC50 [1]: 2.18 µM
Ratio IC50 (A549 [2]): 2
IC50 (A549 [3]): 4.69 µM
inhibition [4]: 38.1%
